Measurements published in ChEMBL document CHEMBL3046804, “Synthesis and fungicidal activity of novel 3-(substituted/unsubstituted phenylselenonyl)-1-ribosyl/deoxyribosyl-1H-1,2,4-triazole” (2012).

Legend:
Type in all cases: functional
Fusarium oxysporum [1] = test: Fungitoxicity against Fusarium oxysporum assessed as inhibition of mycelia growth at 28 +/- 1 degC at 1000 ug/mL for 96 hr by poisoned food technique
Procedure, shortened: (§1)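 Poisoned food technique in Czapek's agar dishes, with test compound incorporated at 10, 100 or 1000 μg/mL. Fungus inoculated at the dish centre and incubated 96 h at 28 ± 1 °C. Percent inhibition = 100 × (mean hyphal diameter in control − mean hyphal diameter in test) / mean hyphal diameter in control. Three replicate assays per treatment and six replicate controls. Griseofulvin and Dithane M-45 served as standards.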

Fusarium oxysporum [2] = test: Fungitoxicity against Fusarium oxysporum assessed as inhibition of mycelia growth at 28 +/- 1 degC at 100 ug/mL for 96 hr by poisoned food technique; procedure, shortened: as §1
Fusarium oxysporum [3] = test: Fungitoxicity against Fusarium oxysporum assessed as inhibition of mycelia growth at 28 +/- 1 degC at 10 ug/mL for 96 hr by poisoned food technique; procedure, shortened: as §1
Penicillium citrinum [4] = test: Fungitoxicity against Penicillium citrinum assessed as inhibition of mycelia growth at 28 +/- 1 degC at 1000 ug/mL for 96 hr by poisoned food technique; procedure, shortened: as §1
Penicillium citrinum [5] = test: Fungitoxicity against Penicillium citrinum assessed as inhibition of mycelia growth at 28 +/- 1 degC at 100 ug/mL for 96 hr by poisoned food technique; procedure, shortened: as §1
Penicillium citrinum [6] = test: Fungitoxicity against Penicillium citrinum assessed as inhibition of mycelia growth at 28 +/- 1 degC at 10 ug/mL for 96 hr by poisoned food technique; procedure, shortened: as §1

`O=[Se](=O)(c1ccccc1)c1ncn([C@@H]2O[C@H](CO)[C@@H](O)[C@H]2O)n1` gave an inhibition at 1000 µg/mL (Fusarium oxysporum [1]) of 82%, an inhibition at 100 µg/mL (Fusarium oxysporum [2]) of 65% and an inhibition at 10 µg/mL (Fusarium oxysporum [3]) of 50%. The inhibition at 1000 µg/mL (Penicillium citrinum [4]) was 89%, the inhibition at 100 µg/mL (Penicillium citrinum [5]) was 42% and the inhibition at 10 µg/mL (Penicillium citrinum [6]) was 35%.

With `CC(=O)OC[C@H]1O[C@@H](n2cnc([Se](=O)(=O)c3ccc(C)cc3)n2)C[C@@H]1OC(C)=O` the inhibition at 1000 µg/mL (Fusarium oxysporum [1]) was 45%, the inhibition at 100 µg/mL (Fusarium oxysporum [2]) was 35% and the inhibition at 10 µg/mL (Fusarium oxysporum [3]) was 26%. It also gave an inhibition at 1000 µg/mL (Penicillium citrinum [4]) of 42%, an inhibition at 100 µg/mL (Penicillium citrinum [5]) of 31% and an inhibition at 10 µg/mL (Penicillium citrinum [6]) of 17%.

In the case of `CC(=O)OC[C@H]1O[C@@H](n2cnc([Se](=O)(=O)c3ccc(Cl)cc3)n2)C[C@@H]1OC(C)=O`, the inhibition at 1000 µg/mL (Fusarium oxysporum [1]) is reported as 54%, the inhibition at 100 µg/mL (Fusarium oxysporum [2]) is reported as 26% and the inhibition at 10 µg/mL (Fusarium oxysporum [3]) is reported as 15%. The inhibition at 1000 µg/mL (Penicillium citrinum [4]) was 51%, the inhibition at 100 µg/mL (Penicillium citrinum [5]) was 35% and the inhibition at 10 µg/mL (Penicillium citrinum [6]) was 16%.

`CC(=O)OC[C@H]1O[C@@H](n2cnc([Se](=O)(=O)c3ccc([N+](=O)[O-])cc3)n2)C[C@@H]1OC(C)=O` showed an inhibition at 1000 µg/mL (Fusarium oxysporum [1]) of 54%, an inhibition at 100 µg/mL (Fusarium oxysporum [2]) of 28% and an inhibition at 10 µg/mL (Fusarium oxysporum [3]) of 16%. It also gave an inhibition at 1000 µg/mL (Penicillium citrinum [4]) of 51%, an inhibition at 100 µg/mL (Penicillium citrinum [5]) of 34% and an inhibition at 10 µg/mL (Penicillium citrinum [6]) of 18%.

With `COc1ccc([Se](=O)(=O)c2ncn([C@@H]3O[C@H](CO)[C@@H](O)[C@H]3O)n2)cc1` the inhibition at 1000 µg/mL (Fusarium oxysporum [1]) was 100%, the inhibition at 100 µg/mL (Fusarium oxysporum [2]) was 68% and the inhibition at 10 µg/mL (Fusarium oxysporum [3]) was 55%. For the same compound, the inhibition at 1000 µg/mL (Penicillium citrinum [4]) was 99%, the inhibition at 100 µg/mL (Penicillium citrinum [5]) was 49% and the inhibition at 10 µg/mL (Penicillium citrinum [6]) was 39%.

Compound `Cc1ccc([Se](=O)(=O)c2ncn([C@@H]3O[C@H](CO)[C@@H](O)[C@H]3O)n2)cc1` has an inhibition at 1000 µg/mL (Fusarium oxysporum [1]) of 88%, an inhibition at 100 µg/mL (Fusarium oxysporum [2]) of 80% and an inhibition at 10 µg/mL (Fusarium oxysporum [3]) of 62%. For the same compound, the inhibition at 1000 µg/mL (Penicillium citrinum [4]) was 80%, the inhibition at 100 µg/mL (Penicillium citrinum [5]) was 78% and the inhibition at 10 µg/mL (Penicillium citrinum [6]) was 69%.

With `O=[Se](=O)(c1ccc(Cl)cc1)c1ncn([C@@H]2O[C@H](CO)[C@@H](O)[C@H]2O)n1` the inhibition at 1000 µg/mL (Fusarium oxysporum [1]) was 100%, the inhibition at 100 µg/mL (Fusarium oxysporum [2]) was 72% and the inhibition at 10 µg/mL (Fusarium oxysporum [3]) was 44%. It also gave an inhibition at 1000 µg/mL (Penicillium citrinum [4]) of 97%, an inhibition at 100 µg/mL (Penicillium citrinum [5]) of 65% and an inhibition at 10 µg/mL (Penicillium citrinum [6]) of 36%.

`O=[N+]([O-])c1ccc([Se](=O)(=O)c2ncn([C@@H]3O[C@H](CO)[C@@H](O)[C@H]3O)n2)cc1` gave an inhibition at 1000 µg/mL (Fusarium oxysporum [1]) of 81%, an inhibition at 100 µg/mL (Fusarium oxysporum [2]) of 48% and an inhibition at 10 µg/mL (Fusarium oxysporum [3]) of 35%. It also gave an inhibition at 1000 µg/mL (Penicillium citrinum [4]) of 86%, an inhibition at 100 µg/mL (Penicillium citrinum [5]) of 59% and an inhibition at 10 µg/mL (Penicillium citrinum [6]) of 37%.

In the case of `O=[Se](=O)(c1ccccc1)c1ncn([C@H]2C[C@H](O)[C@@H](CO)O2)n1`, the inhibition at 1000 µg/mL (Fusarium oxysporum [1]) is reported as 77%, the inhibition at 100 µg/mL (Fusarium oxysporum [2]) is reported as 42% and the inhibition at 10 µg/mL (Fusarium oxysporum [3]) is reported as 33%. The inhibition at 1000 µg/mL (Penicillium citrinum [4]) was 81%, the inhibition at 100 µg/mL (Penicillium citrinum [5]) was 74% and the inhibition at 10 µg/mL (Penicillium citrinum [6]) was 65%.

With `COc1ccc([Se](=O)(=O)c2ncn([C@H]3C[C@H](O)[C@@H](CO)O3)n2)cc1` the inhibition at 1000 µg/mL (Fusarium oxysporum [1]) was 91%, the inhibition at 100 µg/mL (Fusarium oxysporum [2]) was 76% and the inhibition at 10 µg/mL (Fusarium oxysporum [3]) was 65%. The inhibition at 1000 µg/mL (Penicillium citrinum [4]) was 76%, the inhibition at 100 µg/mL (Penicillium citrinum [5]) was 48% and the inhibition at 10 µg/mL (Penicillium citrinum [6]) was 42%.

`Cc1ccc([Se](=O)(=O)c2ncn([C@H]3C[C@H](O)[C@@H](CO)O3)n2)cc1` was tested, and the inhibition at 1000 µg/mL (Fusarium oxysporum [1]) was 81%, the inhibition at 100 µg/mL (Fusarium oxysporum [2]) was 75% and the inhibition at 10 µg/mL (Fusarium oxysporum [3]) was 61%. For the same compound, the inhibition at 1000 µg/mL (Penicillium citrinum [4]) was 80%, the inhibition at 100 µg/mL (Penicillium citrinum [5]) was 74% and the inhibition at 10 µg/mL (Penicillium citrinum [6]) was 67%.

In the case of `O=[Se](=O)(c1ccc(Cl)cc1)c1ncn([C@H]2C[C@H](O)[C@@H](CO)O2)n1`, the inhibition at 1000 µg/mL (Fusarium oxysporum [1]) is reported as 81%, the inhibition at 100 µg/mL (Fusarium oxysporum [2]) is reported as 56% and the inhibition at 10 µg/mL (Fusarium oxysporum [3]) is reported as 32%. For the same compound, the inhibition at 1000 µg/mL (Penicillium citrinum [4]) was 75%, the inhibition at 100 µg/mL (Penicillium citrinum [5]) was 65% and the inhibition at 10 µg/mL (Penicillium citrinum [6]) was 31%.

With `O=[N+]([O-])c1ccc([Se](=O)(=O)c2ncn([C@H]3C[C@H](O)[C@@H](CO)O3)n2)cc1` the inhibition at 1000 µg/mL (Fusarium oxysporum [1]) was 82%, the inhibition at 100 µg/mL (Fusarium oxysporum [2]) was 60% and the inhibition at 10 µg/mL (Fusarium oxysporum [3]) was 41%. For the same compound, the inhibition at 1000 µg/mL (Penicillium citrinum [4]) was 87%, the inhibition at 100 µg/mL (Penicillium citrinum [5]) was 63% and the inhibition at 10 µg/mL (Penicillium citrinum [6]) was 33%.

Compound `CC(=O)OC[C@H]1O[C@@H](n2cnc([Se](=O)(=O)c3ccccc3)n2)[C@H](OC(C)=O)[C@@H]1OC(C)=O` has an inhibition at 1000 µg/mL (Fusarium oxysporum [1]) of 41%, an inhibition at 100 µg/mL (Fusarium oxysporum [2]) of 32% and an inhibition at 10 µg/mL (Fusarium oxysporum [3]) of 15%. For the same compound, the inhibition at 1000 µg/mL (Penicillium citrinum [4]) was 38%, the inhibition at 100 µg/mL (Penicillium citrinum [5]) was 30% and the inhibition at 10 µg/mL (Penicillium citrinum [6]) was 12%.

Work on `COc1ccc([Se](=O)(=O)c2ncn([C@@H]3O[C@H](COC(C)=O)[C@@H](OC(C)=O)[C@H]3OC(C)=O)n2)cc1` yielded an inhibition at 1000 µg/mL (Fusarium oxysporum [1]) of 53%, an inhibition at 100 µg/mL (Fusarium oxysporum [2]) of 44% and an inhibition at 10 µg/mL (Fusarium oxysporum [3]) of 16%. For the same compound, the inhibition at 1000 µg/mL (Penicillium citrinum [4]) was 47%, the inhibition at 100 µg/mL (Penicillium citrinum [5]) was 32% and the inhibition at 10 µg/mL (Penicillium citrinum [6]) was 17%.

In the case of `CC(=O)OC[C@H]1O[C@@H](n2cnc([Se](=O)(=O)c3ccc(C)cc3)n2)[C@H](OC(C)=O)[C@@H]1OC(C)=O`, the inhibition at 1000 µg/mL (Fusarium oxysporum [1]) is reported as 52%, the inhibition at 100 µg/mL (Fusarium oxysporum [2]) is reported as 37% and the inhibition at 10 µg/mL (Fusarium oxysporum [3]) is reported as 17%. For the same compound, the inhibition at 1000 µg/mL (Penicillium citrinum [4]) was 51%, the inhibition at 100 µg/mL (Penicillium citrinum [5]) was 42% and the inhibition at 10 µg/mL (Penicillium citrinum [6]) was 21%.

`CC(=O)OC[C@H]1O[C@@H](n2cnc([Se](=O)(=O)c3ccc(Cl)cc3)n2)[C@H](OC(C)=O)[C@@H]1OC(C)=O` gave an inhibition at 1000 µg/mL (Fusarium oxysporum [1]) of 55%, an inhibition at 100 µg/mL (Fusarium oxysporum [2]) of 29% and an inhibition at 10 µg/mL (Fusarium oxysporum [3]) of 14%. The inhibition at 1000 µg/mL (Penicillium citrinum [4]) was 53%, the inhibition at 100 µg/mL (Penicillium citrinum [5]) was 39% and the inhibition at 10 µg/mL (Penicillium citrinum [6]) was 22%.

With `CC(=O)OC[C@H]1O[C@@H](n2cnc([Se](=O)(=O)c3ccc([N+](=O)[O-])cc3)n2)[C@H](OC(C)=O)[C@@H]1OC(C)=O` the inhibition at 1000 µg/mL (Fusarium oxysporum [1]) was 65%, the inhibition at 100 µg/mL (Fusarium oxysporum [2]) was 55% and the inhibition at 10 µg/mL (Fusarium oxysporum [3]) was 30%. It also gave an inhibition at 1000 µg/mL (Penicillium citrinum [4]) of 62%, an inhibition at 100 µg/mL (Penicillium citrinum [5]) of 41% and an inhibition at 10 µg/mL (Penicillium citrinum [6]) of 24%.

Work on `CC(=O)OC[C@H]1O[C@@H](n2cnc([Se](=O)(=O)c3ccccc3)n2)C[C@@H]1OC(C)=O` yielded an inhibition at 1000 µg/mL (Fusarium oxysporum [1]) of 45%, an inhibition at 100 µg/mL (Fusarium oxysporum [2]) of 33% and an inhibition at 10 µg/mL (Fusarium oxysporum [3]) of 25%. The inhibition at 1000 µg/mL (Penicillium citrinum [4]) was 42%, the inhibition at 100 µg/mL (Penicillium citrinum [5]) was 32% and the inhibition at 10 µg/mL (Penicillium citrinum [6]) was 23%.

For `COc1ccc([Se](=O)(=O)c2ncn([C@H]3C[C@H](OC(C)=O)[C@@H](COC(C)=O)O3)n2)cc1`, the inhibition at 1000 µg/mL (Fusarium oxysporum [1]) was 65%, the inhibition at 100 µg/mL (Fusarium oxysporum [2]) was 25% and the inhibition at 10 µg/mL (Fusarium oxysporum [3]) was 17%. It also gave an inhibition at 1000 µg/mL (Penicillium citrinum [4]) of 64%, an inhibition at 100 µg/mL (Penicillium citrinum [5]) of 35% and an inhibition at 10 µg/mL (Penicillium citrinum [6]) of 24%.

Work on `COC1=CC(=O)C[C@@H](C)[C@]12Oc1c(Cl)c(OC)cc(OC)c1C2=O` [GRISEOFULVIN] yielded an inhibition at 1000 µg/mL (Fusarium oxysporum [1]) of 100%, an inhibition at 100 µg/mL (Fusarium oxysporum [2]) of 95% and an inhibition at 10 µg/mL (Fusarium oxysporum [3]) of 91%. The inhibition at 1000 µg/mL (Penicillium citrinum [4]) was 100%, the inhibition at 100 µg/mL (Penicillium citrinum [5]) was 94% and the inhibition at 10 µg/mL (Penicillium citrinum [6]) was 90%.
